Laboratory results from ChEMBL document CHEMBL4673255, “Acylated 1H-1,2,4-Triazol-5-amines Targeting Human Coagulation Factor XIIa and Thrombin: Conventional and Microscale Synthesis, Anticoagulant Properties, and Mechanism of Action” (J Med Chem, 2020).

Key:
[1] = target: T1, Coagulation factor XII (Homo sapiens) (UniProt P00748); test: Inhibition of human coagulation factor XIIA in presence of Boc-Gln-Gly-Arg-AMC as fluorogenic substrate at 1 uM measured at 1 min interval for 1 hr by fluorometric assay relative to control
T1 sequence (whole entry): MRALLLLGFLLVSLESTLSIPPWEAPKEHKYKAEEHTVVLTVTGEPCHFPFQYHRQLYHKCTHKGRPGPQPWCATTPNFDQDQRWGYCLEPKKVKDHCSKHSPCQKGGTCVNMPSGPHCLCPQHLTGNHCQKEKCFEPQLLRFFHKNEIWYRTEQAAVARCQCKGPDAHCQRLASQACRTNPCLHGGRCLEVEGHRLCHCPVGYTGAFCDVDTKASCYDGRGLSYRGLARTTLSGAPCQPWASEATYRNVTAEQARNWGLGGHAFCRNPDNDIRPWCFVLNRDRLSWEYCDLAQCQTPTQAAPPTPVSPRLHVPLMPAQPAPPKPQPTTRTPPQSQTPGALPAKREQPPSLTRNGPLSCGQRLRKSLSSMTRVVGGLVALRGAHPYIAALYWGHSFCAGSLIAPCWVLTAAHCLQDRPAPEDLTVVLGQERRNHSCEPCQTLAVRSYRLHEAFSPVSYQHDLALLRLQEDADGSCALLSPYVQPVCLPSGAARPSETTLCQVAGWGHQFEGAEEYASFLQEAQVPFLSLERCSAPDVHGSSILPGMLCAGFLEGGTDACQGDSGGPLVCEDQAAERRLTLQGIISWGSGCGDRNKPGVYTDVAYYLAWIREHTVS
Method in brief: (§1)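 Screening of crude microscale amide-coupling products. Conversion was measured by 1H NMR and product content normalised to 76 µmol/L in DMSO, then tested at 1 µM and 100 nM in the fluorogenic FXIIa or thrombin assay. A 0-conversion reaction served as blank. Percent inhibition is from triplicates.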

[2] = Inhibition of porcine trypsin using Z-Gly-Gly-Arg-AMC as fluorogenic substrate measured at 1 min interval for 1 hr by fluorometric assay; set-up: species or system Sus scrofa
Prothrombin [3] = target: T2, Prothrombin (Homo sapiens, UniProt P00734); test: Inhibition of human coagulation factor alpha-thrombin using Boc-Val-Pro-Arg-AMC as fluorogenic substrate measured at 1 min interval for 1 hr by fluorometric assay
Blood [4] = test: Effect on blood coagulation in human blood assessed as increase in prothrombin time at 300 uM incubated for 3 mins followed by CaCl2 addition by PT reagent based assay relative to control; format: ADME, tissue-based; settings: 0.05 h
Method in brief: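 Clotting was started with PT reagent already containing CaCl2, prewarmed to 37 °C, and clotting time was recorded. Increase is given relative to DMSO; at least triplicate, mean ± SD.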

Coagulation factor X = Coagulation factor X (Homo sapiens, UniProt P00742); test: Inhibition of human coagulation factor Xa using Boc-Ile-Glu-Gly-Arg-AMC as fluorogenic substrate measured at 1 min interval for 1 hr by fluorometric assay
Sequence of Coagulation factor X (P00742 41-179 limits assumed): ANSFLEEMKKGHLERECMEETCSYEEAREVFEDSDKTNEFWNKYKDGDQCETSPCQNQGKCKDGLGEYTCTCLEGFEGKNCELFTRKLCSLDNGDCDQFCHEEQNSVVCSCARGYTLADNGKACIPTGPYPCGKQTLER
Sequence of Coagulation factor X (P00742 235-488 limits assumed): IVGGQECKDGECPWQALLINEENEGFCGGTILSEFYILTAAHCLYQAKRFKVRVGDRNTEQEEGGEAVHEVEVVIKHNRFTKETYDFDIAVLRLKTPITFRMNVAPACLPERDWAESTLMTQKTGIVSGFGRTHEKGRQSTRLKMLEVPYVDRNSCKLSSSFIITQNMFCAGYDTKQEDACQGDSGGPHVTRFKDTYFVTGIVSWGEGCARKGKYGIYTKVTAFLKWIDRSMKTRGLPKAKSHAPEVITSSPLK

Coagulation factor XII = target: T3, Coagulation factor XII (Homo sapiens, UniProt P00748); test: Inhibition of human coagulation factor XIIA using Boc-Gln-Gly-Arg-AMC as fluorogenic substrate measured at 1 min interval for 1 hr by fluorometric assay
T3 sequence (P00748 whole entry): T1 sequence (whole entry)

Blood [5] = test: Anticoagulant activity in human blood assessed as increase in activated partial thromboplastin time at 300 uM incubated for 1 min by aPTT reagent based assay relative to control; format: functional
Method in brief: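 Compounds were tested at 300 µM, and the increase was expressed relative to DMSO. The doubling concentration (EC2×) is the concentration prolonging aPTT twofold. At least triplicate, mean ± SD.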

Prothrombin [6] = target: T2, Prothrombin; test: Inhibition of human coagulation factor thrombin using Boc-Val-Pro-Arg-AMC as fluorogenic substrate at 100 nM measured at 1 min interval for 1 hr by fluorometric assay relative to control; method in brief: as §1
[7] = target: T1, Coagulation factor XII (Homo sapiens); test: Binding affinity to human plasma coagulation factor XIIA assessed as compound-adduct formation by measuring change in molecular mass at molar ratio of 1:20 measured after 4 mins by SEC/ESI-TOF mass spectra analysis; format: cell-free
Method in brief: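 β-FXIIa incubated with inhibitor at a 1:20 molar ratio, then size-exclusion chromatography coupled to ESI-MS to measure the mass of enzyme–inhibitor complexes. Further runs checked complex stability to probe reversibility.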

[8] = target: T1, Coagulation factor XII (Homo sapiens); test: Inhibition of human coagulation factor XIIA using Boc-Gln-Gly-Arg-AMC as fluorogenic substrate at 100 nM measured at 1 min interval for 1 hr by fluorometric assay relative to control; method in brief: as §1
Plasma [9] = test: (§2) Anticoagulant activity in human platelet-rich plasma assessed as reduction in TF-induced thrombin generation by measuring endogenous thrombin potential at 100 uM preincubated for 15 mins followed by TF addition by Z-Gly-Gly-Arg-AMC substrate based calibrated automated thrombography (reference value: 1203 +/- 44 AU.min/L); format: functional; settings: 0.25 h
Method in brief: (§3)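 Tissue-factor-triggered homogeneous thrombin generation followed by fluorogenic substrate cleavage. Read-outs: clotting time (T1/2), peak amplitude (Amax, AU/L), time to peak (Tmax) and ETP (AU·min/L). DMSO and buffer served as controls. n = 3, mean ± SD.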

Plasma [10] = test: (§4) Anticoagulant activity in human platelet-rich plasma assessed as reduction in TF-induced thrombin generation by measuring half life of clotting time at 100 uM preincubated for 15 mins followed by TF addition by Z-Gly-Gly-Arg-AMC substrate based calibrated automated thrombography (Rvb= 3 +/- 0.5 min); format: functional, cell-free; method in brief: as §3
Plasma [11] = test: as §4, with “Tmax” for “half life”, “(reference value: 8.1” for “(Rvb= 3”, “0.6” for “0.5”; format: functional, cell-free; method in brief: as §3
Plasma [12] = test: as §2, with “amplitude of” for “endogenous”, “peak” for “potential”, “63” for “1203”, “3.7 AU/L)” for “44 AU.min/L)”; format: functional; settings: 0.25 h; method in brief: as §3
Plasminogen = Plasminogen (Homo sapiens, UniProt P00747); test: Inhibition of human plasmin using Mes-dArg-Phe-Arg-AMC as fluorogenic substrate measured at 1 min interval for 1 hr by fluorometric assay
Sequence of Plasminogen (P00747 97-580 limits assumed): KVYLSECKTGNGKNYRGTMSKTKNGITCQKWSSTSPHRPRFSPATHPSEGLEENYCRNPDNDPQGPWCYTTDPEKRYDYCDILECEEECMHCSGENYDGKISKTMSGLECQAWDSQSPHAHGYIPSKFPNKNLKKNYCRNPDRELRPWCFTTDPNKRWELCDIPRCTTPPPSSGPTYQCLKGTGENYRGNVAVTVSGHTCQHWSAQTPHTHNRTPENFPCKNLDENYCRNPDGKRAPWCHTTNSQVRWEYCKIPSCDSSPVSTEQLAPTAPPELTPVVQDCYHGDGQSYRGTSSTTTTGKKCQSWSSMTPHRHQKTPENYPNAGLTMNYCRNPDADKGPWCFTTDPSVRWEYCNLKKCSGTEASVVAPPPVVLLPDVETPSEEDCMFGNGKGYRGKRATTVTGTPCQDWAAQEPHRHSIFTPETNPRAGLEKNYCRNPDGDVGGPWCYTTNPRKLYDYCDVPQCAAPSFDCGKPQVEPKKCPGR
Sequence of Plasminogen (P00747 581-810 limits assumed): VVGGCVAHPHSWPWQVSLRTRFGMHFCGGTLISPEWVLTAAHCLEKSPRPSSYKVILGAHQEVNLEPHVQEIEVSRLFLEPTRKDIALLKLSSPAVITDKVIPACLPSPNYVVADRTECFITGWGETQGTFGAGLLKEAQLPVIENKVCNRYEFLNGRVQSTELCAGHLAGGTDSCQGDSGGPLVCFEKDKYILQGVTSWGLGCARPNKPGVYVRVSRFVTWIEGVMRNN

[13] = target: Urokinase-type plasminogen activator (Homo sapiens, UniProt P00749); test: Inhibition of human uPA using Tos-Gly-Pro-Arg-AMC as fluorogenic substrate measured at 1 min interval for 1 hr by fluorometric assay
Plasma kallikrein = Plasma kallikrein (Homo sapiens, UniProt P03952); test: Inhibition of human kallikrein using Mes-dArg-Pro-Arg-AMC as fluorogenic substrate measured at 1 min interval for 1 hr by fluorometric assay
Sequence of Plasma kallikrein (P03952 20-390 limits assumed): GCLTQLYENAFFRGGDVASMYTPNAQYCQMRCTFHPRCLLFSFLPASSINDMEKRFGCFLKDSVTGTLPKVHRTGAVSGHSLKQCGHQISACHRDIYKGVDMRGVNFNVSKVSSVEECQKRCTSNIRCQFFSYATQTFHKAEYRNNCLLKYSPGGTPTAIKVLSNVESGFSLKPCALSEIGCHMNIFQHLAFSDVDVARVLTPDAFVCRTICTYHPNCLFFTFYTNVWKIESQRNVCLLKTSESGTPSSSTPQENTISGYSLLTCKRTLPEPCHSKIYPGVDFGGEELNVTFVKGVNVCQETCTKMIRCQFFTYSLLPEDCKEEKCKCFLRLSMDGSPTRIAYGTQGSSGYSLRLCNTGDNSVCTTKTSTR
Sequence of Plasma kallikrein (P03952 391-638 limits assumed): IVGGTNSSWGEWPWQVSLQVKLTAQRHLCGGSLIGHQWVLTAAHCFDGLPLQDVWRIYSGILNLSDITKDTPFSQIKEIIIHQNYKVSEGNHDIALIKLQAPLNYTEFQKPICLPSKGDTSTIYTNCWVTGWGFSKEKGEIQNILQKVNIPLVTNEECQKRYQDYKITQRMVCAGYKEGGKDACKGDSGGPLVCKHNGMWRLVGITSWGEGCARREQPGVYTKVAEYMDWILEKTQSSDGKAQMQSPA

Coagulation factor XI = Coagulation factor XI (Homo sapiens, UniProt P03951); test: Inhibition of human coagulation factor XIA using Mes-dArg-Pro-Arg-AMC as fluorogenic substrate measured at 1 min interval for 1 hr by fluorometric assay
Sequence of Coagulation factor XI (P03951 19-387 limits assumed): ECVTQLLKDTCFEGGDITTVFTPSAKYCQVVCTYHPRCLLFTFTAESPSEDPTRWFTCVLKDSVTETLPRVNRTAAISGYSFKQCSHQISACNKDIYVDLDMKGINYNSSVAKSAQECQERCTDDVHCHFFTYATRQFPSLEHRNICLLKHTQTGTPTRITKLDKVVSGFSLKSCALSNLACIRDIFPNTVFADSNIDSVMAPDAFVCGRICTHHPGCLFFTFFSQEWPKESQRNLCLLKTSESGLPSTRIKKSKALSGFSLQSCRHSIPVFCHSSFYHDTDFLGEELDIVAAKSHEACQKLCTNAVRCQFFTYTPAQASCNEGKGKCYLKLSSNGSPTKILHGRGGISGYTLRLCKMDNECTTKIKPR
Sequence of Coagulation factor XI (P03951 388-625 limits assumed): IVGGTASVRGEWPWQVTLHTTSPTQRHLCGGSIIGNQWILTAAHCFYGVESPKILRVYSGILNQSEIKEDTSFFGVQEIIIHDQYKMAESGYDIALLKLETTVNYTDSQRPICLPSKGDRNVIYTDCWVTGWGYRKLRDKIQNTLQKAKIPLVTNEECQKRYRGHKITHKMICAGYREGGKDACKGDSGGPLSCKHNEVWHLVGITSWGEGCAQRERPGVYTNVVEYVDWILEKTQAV

Homo sapiens = species: Homo sapiens; test: Selectivity index, ratio of IC50 for inhibition of human coagulation factor alpha-thrombin using Boc-Val-Pro-Arg-AMC as fluorogenic substrate to IC50 for inhibition of human coagulation factor XIIA using Boc-Gln-Gly-Arg-AMC as fluorogenic substrate incubated for 1 hr by fluorometric assay

Row | inhibition [1] | IC50 [2] | IC50 (Prothrombin [3]) | Activity (Blood [4]) | IC50 (Coagulation factor X) | IC50 (Coagulation factor XII) | Structure (SMILES) | Activity (Blood [5]) | other results
1 | 80% | > 5 µM | 0.329 µM | 14% | > 5 µM | 0.291 µM | COc1ccc(C(=O)n2nc(-c3ccccn3)nc2N)cc1 | 108% | –
2 | 79% | > 5 µM | 0.481 µM | 8% | > 5 µM | 0.306 µM | Nc1nc(-c2ccccn2)nn1C(=O)c1ccc(F)cc1 | 78% | –
3 | 43% | – | > 5 µM | – | > 5 µM | 1.56 µM | Nc1nc(-c2ccccn2)nn1C(=O)c1ccccc1[N+](=O)[O-] | – | –
4 | – | > 5 µM | > 5 µM | – | > 5 µM | > 5 µM | Nc1n[nH]c(-c2ccccc2)n1 | – | –
5 | 96% | > 5 µM | 0.421 µM | 7% | > 5 µM | 0.134 µM | Nc1nc(-c2ccccn2)nn1C(=O)[C@H]1CCCc2ccccc21 | 67% | inhibition (Prothrombin [6]): 6%; Activity [7]: 158 Da; inhibition [8]: 70%
6 | 85% | > 5 µM | 0.308 µM | 6% | > 5 µM | 0.162 µM | CCc1ccc(C(=O)n2nc(-c3ccccn3)nc2N)cc1 | 114% | –
7 | 92% | > 5 µM | 0.057 µM | 48% | > 5 µM | 0.091 µM | Cc1ccc(C(=O)n2nc(-c3ccccn3)nc2N)cc1C | 227% | Activity (Plasma [9]): 370 AU.min/L; T1/2 (Plasma [10]): 3.8 min; Tmax (Plasma [11]): 8.8 min; Activity (Plasma [12]): 16.9 AU/L; IC50 (Plasminogen): 25.8 µM; IC50 [13]: 2.94 µM; IC50 (Plasma kallikrein): > 5 µM; IC50 (Coagulation factor XI): > 5 µM
8 | – | – | – | 539% | – | > 33 µM | [H]/N=C(/N)c1ccc(NCc2nc3cc(C(=O)N(CCC(=O)O)c4ccccn4)ccc3n2C)cc1 [DABIGATRAN] | – | –
9 | – | > 5 µM | > 5 µM | 2% | > 5 µM | > 1 µM | Cc1ccc(S(=O)(=O)n2nc(-c3ccncc3)nc2N)cc1 | 5% | –
10 | – | > 5 µM | > 5 µM | 7% | > 5 µM | > 1 µM | Nc1nc(-c2ccncc2)nn1C(=O)C1CCCCC1 | 10% | –
11 | – | > 5 µM | > 5 µM | – | > 5 µM | > 5 µM | Nc1n[nH]c(-c2ccccn2)n1 | – | –
12 | 54% | > 5 µM | 1.77 µM | – | > 5 µM | 0.968 µM | Nc1nc(-c2ccccn2)nn1C(=O)c1ccco1 | – | –
13 | – | > 5 µM | > 5 µM | – | > 5 µM | > 1 µM | CCOc1ccc(Nc2nc(N)n(C(=O)c3ccccc3)n2)cc1 | – | –
14 | 20% | > 5 µM | > 132 µM | 3% | > 5 µM | 13.2 µM | Nc1nc(-c2ccccn2)nn1C(=O)CNC(=O)c1ccccc1 | -2% | –
15 | 43% | > 5 µM | 0.494 µM | – | > 5 µM | 1.61 µM | Nc1nc(-c2ccccn2)nn1C(=O)c1cccnc1 | – | –
16 | 14% | > 5 µM | 4.57 µM | 8% | > 5 µM | 3.21 µM | Nc1nc(-c2ccccn2)nn1C(=O)c1ccc(C(F)(F)F)cc1 | 40% | –
17 | 1% | > 5 µM | > 5 µM | – | > 5 µM | 12.1 µM | Nc1nc(-c2ccccn2)nn1C(=O)C1CCOCC1 | – | –
18 | 58% | > 5 µM | 0.239 µM | 16% | > 5 µM | 0.793 µM | Nc1nc(-c2ccccn2)nn1C(=O)c1ccc(Br)cc1 | 119% | –
19 | 83% | > 5 µM | 0.086 µM | 12% | > 5 µM | 0.093 µM | Cc1cccc(C(=O)n2nc(-c3ccccn3)nc2N)c1 | 124% | –
20 | 21% | > 5 µM | 1.56 µM | – | > 5 µM | 9.82 µM | Nc1nc(-c2ccccn2)nn1C(=O)/C=C/c1ccccc1 | – | –
21 | 29% | – | > 5 µM | 3% | > 5 µM | 5.93 µM | Nc1nc(-c2ccccn2)nn1C(=O)c1ccc([N+](=O)[O-])cc1 | 35% | –
22 | – | > 5 µM | 1.24 µM | 5% | > 5 µM | 0.539 µM | Nc1nc(-c2ccccc2)nn1C(=O)c1ccccc1 | 29% | –
23 | – | > 5 µM | > 8 µM | 2% | > 5 µM | > 5 µM | Nc1nc(Nc2cccnc2)nn1C(=O)c1ccccc1 | 1% | –
24 | – | > 5 µM | > 5 µM | 1% | > 5 µM | > 5 µM | Nc1n[nH]c(-c2ccncc2)n1 | 5% | –
25 | 89% | > 5 µM | 3.39 µM | – | > 5 µM | 0.142 µM | Nc1nc(-c2ccccn2)nn1C(=O)c1ccc(NC(=O)C(F)(F)F)cc1 | – | Ratio IC50 (Homo sapiens): 24
26 | 11% | > 5 µM | > 5 µM | – | > 5 µM | > 1 µM | Nc1nc(-c2ccccn2)nn1C(=O)C1CCCCC1 | – | –
27 | 87% | > 5 µM | 0.509 µM | – | > 5 µM | 0.21 µM | Nc1nc(-c2ccccn2)nn1C(=O)Cc1ccccc1 | – | –
28 | – | > 5 µM | 0.962 µM | 2% | > 5 µM | 0.106 µM | Nc1nc(-c2ccncc2)nn1C(=O)c1ccccc1 | 80% | –
